From publication PMC10900806 (Asian Journal of Pharmaceutical Sciences, 2024)
Entries after “also recorded” stand apart in the source; their conditions may differ.

Columns and labels:
Format in all cases: cell-based
B16-F10 cells [1] = conditions: 5 µM, 1 h
caspase-3 = test: Caspase-3 activity assay; conditions: B16-F10 cells, 24 h treatment, Caspase-3 assay kit
Summary of the method: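 B16-F10 cells were seeded at 5 × 10^5 per well and cultured overnight. They were then exposed to test peptides for 24 h, and caspase-3 activity was measured with a commercial caspase-3 activity kit.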

B16-F10 cells [2] = test: Cell cycle assay; conditions: CPT 5 µM, AAM analogs 5 µM, conjugates 5 µM, 1 h at pH 5.5, then 24 h, n = 3
B16-F10 cells [3] = test: Endosomal escape, co-localization with LysoTracker Red; conditions: 5 µM, pH 5.5, 15 min then further 15, 30 and 60 min, ImageJ
Summary of the method: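 Cells were exposed to a FAM-labelled test peptide (5 µM) at pH 5.5 for 15 min, taken as 0 min, then incubated a further 15, 30 or 60 min. Medium was removed and lysosomes were stained with LysoTracker Red (100 nM, 30 min). After confocal imaging, co-localisation was quantified as Pearson's correlation coefficient (R).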

erythrocyte suspension = test: Hemolysis assay; conditions: 10% (v/v) mouse erythrocytes in PBS, 1 h, 37 °C, absorbance at 450 nm
Summary of the method: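 Heparinised whole mouse blood was centrifuged at 1,000 × g for 15 min. The pellet was washed three times with PBS and resuspended to 10% (v/v) in PBS. Suspension was mixed with test compounds for 1 h at 37 °C, then centrifuged, and supernatant absorbance was read at 450 nm. PBS defined 0% and 0.1% Triton X-100 defined 100% hemolysis.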

B16-F10 cells [4] = test: LDH release assay; conditions: 1 h, pH 7.4 or 5.5, CytoTox-ONE kit, n = 3
B16-F10 cells [5] = test: PI uptake assay; conditions: 10 µM
Summary of the method: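 B16-F10 cells (6 × 10^4) were seeded in glass-bottomed dishes and cultured overnight. End point: 1 h exposure to 10 µM test agent at pH 5.5 or 7.4, then fresh DMEM with PI (1 µg/ml) for 10 min before confocal imaging. Kinetics: 10 µM agent was added to DMEM containing PI (1 µg/ml) at pH 5.5, with images taken every 1 min for 30 min.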

B16-F10 cells [6] = test: Short-term cytotoxicity, MTT, 1 h; conditions: 1 h incubation, serum-free medium, different pH values, n = 3
Summary of the method: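 B16-F10 cells were seeded at 1 × 10^4 per well and cultured overnight. They were incubated 1 h with test compounds at different pH values, and viability was assessed by MTT. Membrane-lytic reference peptides served as positive controls. Data are from three independent experiments, given as mean ± SD.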

What does the source list for `CC[C@@]1(O)C(=O)OCc2c1cc1n(c2=O)Cc2cc3ccccc3nc2-1` [CPT, camptothecin]?
cellular uptake of CPT and peptide-CPT conjugates (blue fluorescence, confocal) (B16-F10 cells [1]; pH 7.4 or 5.5, near UV excitation): distinction of fluorescence intensity between pH 7.4 and pH 5.5 was not obvious; caspase-3 activation (caspase-3): significantly activated caspase-3; cell cycle distribution (B16-F10 cells [2]): significantly increased the cell proportion in the G2/M phase and decreased the cell proportion in the G0/G1 and S phases

What does the source list for “GIGAVLHVLTTGLPALISWIHHHHQC(FAM)-NH2 [FAM-AAM-1]”?
Pearson's correlation coefficients (r) between FAM-AAM-1 and LysoTracker Red (B16-F10 cells [3]): r-values became gradually low over time; cellular uptake of FAM-labeled peptides, confocal microscopy (B16-F10 cells [1]; serum-free medium, pH 7.4 or 5.5): higher cellular uptake in B16-F10 cells at pH 5.5 than that at pH 7.4

With melittin as the molecule, how does the hemolytic activity (erythrocyte suspension) read?
The hemolytic activity was “extreme hemolytic activity”.

What about the “LDH release (membrane-lytic activity)” value (B16-F10 cells [4]) of the same molecule?
Its value is “strong release of LDH at both pH 7.4 and 5.5”.

And the “PI uptake (PI-positive cells, membrane-disruptive activity)” value (B16-F10 cells [5]; 1 h, pH 7.4 and 5.5, PI 1 µg/ml, confocal)?
The value was “showed no obvious difference”.

And the “membrane-lytic behavior in time-lapse images” value (B16-F10 cells [5]; pH 5.5, PI 1 µg/ml, images every 1 min for 30 min)?
Its value is “developed necrosis, including rounding, blebbing, swelling, and bursting”.

What about the “short-term cytotoxicity against B16-F10 cells” value (B16-F10 cells [6]) of the same molecule?
The value was “high cytotoxicity to B16-F10 cells, even at 1.25 µM; also recorded: no obvious pH dependence”.
